# Test results reported in ChEMBL document CHEMBL4689842, “EUbOPEN Chemogenomics Library wave 1” (2021).
# Columns and labels:
# U2OS = assay: Multiplex assay against U2OS; format: toxicity, cell-based; settings: human
# Procedure, shortened: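 Imaging took place on a CQ1 microscope at 37°C and 5% CO2 once compound had been added to live cells stained at seeding with Hoechst33342, BioTracker Green Microtubule Cytoskeleton Dye, MitoTracker Red and Annexin V Alexa Fluor 680. CellPathfinder machine-learning gating classed cells as Hoechst high-intensity objects or normal cells, classed normal cells as having healthy, pyknosed or fragmented nuclei, and classed pyknosed cells as mitotic or apoptotic. Tubulin, mitochondrial-mass and membrane-permeability phenotypes are per cents of the healthy-nucleus cells.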
# Fibroblast = assay: Incucyte cell viability with human fibroblast; format: toxicity, cell-based; settings: 10 µM, compound concentration 10 uM; note: filed as whole numbers so only -1 and 0 and 1 occur
# [1] = 12 h, 1 µM, compound concentration 1 uM, replicate 1
# [2] = 12 h, 1 µM, compound concentration 1 uM, replicate 2
# [3] = 12 h, 10 µM, compound concentration 10 uM, replicate 1
# [4] = 12 h, 10 µM, compound concentration 10 uM, replicate 2
# [5] = 24 h, 1 µM, compound concentration 1 uM, replicate 1
# [6] = 24 h, 1 µM, compound concentration 1 uM, replicate 2
# [7] = 24 h, 10 µM, compound concentration 10 uM, replicate 1
# [8] = 24 h, 10 µM, compound concentration 10 uM, replicate 2
# [9] = 48 h, 1 µM, compound concentration 1 uM, replicate 1
# [10] = 48 h, 1 µM, compound concentration 1 uM, replicate 2
# [11] = 48 h, 10 µM, compound concentration 10 uM, replicate 1
# [12] = 48 h, 10 µM, compound concentration 10 uM, replicate 2
smiles,measurement,setting,value
CCc1cc2c(cc1CC)CC(NC[C@H](O)c1ccc(O)c3[nH]c(=O)ccc13)C2 [INDACATEROL],Population Apoptotic (%),U2OS; [1],41%
same,Population Fragmented Nuclei (%),U2OS; [1],10%
same,Population Healthy Nuclei (%),U2OS; [1],76%
same,Population Hoechst High Intensity Objects (%),U2OS; [1],7%
same,Population Membrane Permeable-Phenotype (%),U2OS; [1],2%
same,Population Mitochondria Different-Phenotype (%),U2OS; [1],10%
same,Population Mitotic Cells (%),U2OS; [1],58%
same,Population Normal (%),U2OS; [1],92%
same,Population Pyknosed Nuclei (%),U2OS; [1],13%
same,Population Tubulin-Different-Phenotype (%),U2OS; [1],11%
same,Total Cell Count,U2OS; [1],185
same,Population Apoptotic (%),U2OS; [2],33%
same,Population Fragmented Nuclei (%),U2OS; [2],3%
same,Population Healthy Nuclei (%),U2OS; [2],92%
same,Population Membrane Permeable-Phenotype (%),U2OS; [2],1%
same,Population Mitochondria Different-Phenotype (%),U2OS; [2],11%
same,Population Mitotic Cells (%),U2OS; [2],66%
same,Population Pyknosed Nuclei (%),U2OS; [2],4%
same,Population Tubulin-Different-Phenotype (%),U2OS; [2],14%
same,Total Cell Count,U2OS; [2],71
same,Population Fragmented Nuclei (%),U2OS; [3],18%
same,Population Healthy Nuclei (%),U2OS; [3],54%
same,Population Hoechst High Intensity Objects (%),U2OS; [3],4%
same,Population Membrane Permeable-Phenotype (%),U2OS; [3],22%
same,Population Mitochondria Different-Phenotype (%),U2OS; [3],95%
same,Population Normal (%),U2OS; [3],95%
same,Population Pyknosed Nuclei (%),U2OS; [3],27%
same,Population Tubulin-Different-Phenotype (%),U2OS; [3],90%
same,Total Cell Count,U2OS; [3],139
same,Population Apoptotic (%),U2OS; [4],68%
same,Population Fragmented Nuclei (%),U2OS; [4],15%
same,Population Healthy Nuclei (%),U2OS; [4],64%
same,Population Hoechst High Intensity Objects (%),U2OS; [4],6%
same,Population Membrane Permeable-Phenotype (%),U2OS; [4],23%
same,Population Mitochondria Different-Phenotype (%),U2OS; [4],98%
same,Population Mitotic Cells (%),U2OS; [4],31%
same,Population Normal (%),U2OS; [4],93%
same,Population Pyknosed Nuclei (%),U2OS; [4],19%
same,Population Tubulin-Different-Phenotype (%),U2OS; [4],88%
same,Total Cell Count,U2OS; [4],71
same,Population Apoptotic (%),U2OS; [5],36%
same,Population Fragmented Nuclei (%),U2OS; [5],11%
same,Population Healthy Nuclei (%),U2OS; [5],74%
same,Population Hoechst High Intensity Objects (%),U2OS; [5],6%
same,Population Membrane Permeable-Phenotype (%),U2OS; [5],2%
same,Population Mitochondria Different-Phenotype (%),U2OS; [5],11%
same,Population Mitotic Cells (%),U2OS; [5],63%
same,Population Normal (%),U2OS; [5],93%
same,Population Pyknosed Nuclei (%),U2OS; [5],13%
same,Population Tubulin-Different-Phenotype (%),U2OS; [5],9%
same,Total Cell Count,U2OS; [5],184
same,Population Apoptotic (%),U2OS; [6],14%
same,Population Fragmented Nuclei (%),U2OS; [6],4%
same,Population Healthy Nuclei (%),U2OS; [6],86%
same,Population Hoechst High Intensity Objects (%),U2OS; [6],3%
same,Population Membrane Permeable-Phenotype (%),U2OS; [6],0%
same,Population Mitochondria Different-Phenotype (%),U2OS; [6],10%
same,Population Mitotic Cells (%),U2OS; [6],85%
same,Population Normal (%),U2OS; [6],96%
same,Population Pyknosed Nuclei (%),U2OS; [6],9%
same,Population Tubulin-Different-Phenotype (%),U2OS; [6],12%
same,Total Cell Count,U2OS; [6],73
same,Population Apoptotic (%),U2OS; [7],78%
same,Population Fragmented Nuclei (%),U2OS; [7],24%
same,Population Healthy Nuclei (%),U2OS; [7],43%
same,Population Hoechst High Intensity Objects (%),U2OS; [7],4%
same,Population Membrane Permeable-Phenotype (%),U2OS; [7],50%
same,Population Mitochondria Different-Phenotype (%),U2OS; [7],96%
same,Population Mitotic Cells (%),U2OS; [7],21%
same,Population Normal (%),U2OS; [7],95%
same,Population Pyknosed Nuclei (%),U2OS; [7],32%
same,Population Tubulin-Different-Phenotype (%),U2OS; [7],79%
same,Total Cell Count,U2OS; [7],174
same,Population Apoptotic (%),U2OS; [8],89%
same,Population Fragmented Nuclei (%),U2OS; [8],11%
same,Population Healthy Nuclei (%),U2OS; [8],67%
same,Population Hoechst High Intensity Objects (%),U2OS; [8],6%
same,Population Membrane Permeable-Phenotype (%),U2OS; [8],59%
same,Population Mitochondria Different-Phenotype (%),U2OS; [8],100%
same,Population Mitotic Cells (%),U2OS; [8],10%
same,Population Normal (%),U2OS; [8],93%
same,Population Pyknosed Nuclei (%),U2OS; [8],20%
same,Population Tubulin-Different-Phenotype (%),U2OS; [8],86%
same,Total Cell Count,U2OS; [8],78
same,Population Apoptotic (%),U2OS; [9],45%
same,Population Fragmented Nuclei (%),U2OS; [9],7%
same,Population Healthy Nuclei (%),U2OS; [9],78%
same,Population Hoechst High Intensity Objects (%),U2OS; [9],4%
same,Population Membrane Permeable-Phenotype (%),U2OS; [9],2%
same,Population Mitotic Cells (%),U2OS; [9],54%
same,Population Normal (%),U2OS; [9],95%
same,Population Pyknosed Nuclei (%),U2OS; [9],14%
same,Population Tubulin-Different-Phenotype (%),U2OS; [9],6%
same,Total Cell Count,U2OS; [9],181
same,Population Apoptotic (%),U2OS; [10],0%
same,Population Fragmented Nuclei (%),U2OS; [10],6%
same,Population Healthy Nuclei (%),U2OS; [10],87%
same,Population Hoechst High Intensity Objects (%),U2OS; [10],5%
same,Population Membrane Permeable-Phenotype (%),U2OS; [10],8%
same,Population Mitochondria Different-Phenotype (%),U2OS; [10],12%
same,Population Mitotic Cells (%),U2OS; [10],100%
same,Population Normal (%),U2OS; [10],94%
same,Population Pyknosed Nuclei (%),U2OS; [10],5%
same,Population Tubulin-Different-Phenotype (%),U2OS; [10],11%
same,Total Cell Count,U2OS; [10],69
same,Population Apoptotic (%),U2OS; [11],84%
same,Population Fragmented Nuclei (%),U2OS; [11],23%
same,Population Healthy Nuclei (%),U2OS; [11],30%
same,Population Hoechst High Intensity Objects (%),U2OS; [11],9%
same,Population Membrane Permeable-Phenotype (%),U2OS; [11],38%
same,Population Mitochondria Different-Phenotype (%),U2OS; [11],96%
same,Population Mitotic Cells (%),U2OS; [11],15%
same,Population Normal (%),U2OS; [11],90%
same,Population Pyknosed Nuclei (%),U2OS; [11],45%
same,Population Tubulin-Different-Phenotype (%),U2OS; [11],73%
same,Total Cell Count,U2OS; [11],239
same,Population Apoptotic (%),U2OS; [12],73%
same,Population Fragmented Nuclei (%),U2OS; [12],9%
same,Population Healthy Nuclei (%),U2OS; [12],53%
same,Population Hoechst High Intensity Objects (%),U2OS; [12],16%
same,Population Membrane Permeable-Phenotype (%),U2OS; [12],49%
same,Population Mitochondria Different-Phenotype (%),U2OS; [12],100%
same,Population Mitotic Cells (%),U2OS; [12],26%
same,Population Normal (%),U2OS; [12],83%
same,Population Pyknosed Nuclei (%),U2OS; [12],37%
same,Population Tubulin-Different-Phenotype (%),U2OS; [12],67%
same,Total Cell Count,U2OS; [12],122
same,Growth Rate,"Fibroblast; 0 h, replicate number 1, timepoint 0 hours",1
same,Growth Rate,"Fibroblast; 6 h, replicate number 2, timepoint 6 hours",0
same,Growth Rate,"Fibroblast; 12 h, replicate number 1, timepoint 12 hours",0
same,Growth Rate,"Fibroblast; 18 h, replicate number 1, timepoint 18 hours",0
same,Growth Rate,"Fibroblast; 24 h, replicate number 1, timepoint 24 hours",0
